Compound activity (PubChem)
TIM10 inh – TIM10 yeast growth inhibition; AID 463195; inhibition, % at 10 µM; hit rate 1.4% among 330,000; S. cerevisiae TIM10 strain growth, BacTiter-Glo luminescence, 24 h;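 active = inhibition of 40% or more at the single tested concentration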;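 also: wild-type TIM10 isogenic control strain grown at permissive 25 °C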
UPR CHOP act – activators of apoptotic arm of unfolded protein response (CHOP); CHO-CHOP luciferase reporter, UPR activation, luminescence; percent of tunicamycin response over DMSO baseline; activation, % at 10 µM; hit rate 0.34% among 330,000;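 active = at 10 µM dose, activation of 40% or more, normalized to positive control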;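 also: 100% = tunicamycin at 10 µg/mL and 0% = DMSO alone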
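assay system = CHO CHOP reporter cells | amount = 500 CHO-CHOP cells per well | buffer or medium = F12 with 10% FBS | incubation = 16-18 h cell attachment, then 6 h compound exposure, 37 °C | detection = luminescence read with Steady-Glo | read-out = percent activation relative to tunicamycin control | controls = tunicamycin high control, DMSO low control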
tim10-1 inh – growth inhibitors of tim10-1 mutant yeast; S. cerevisiae tim10-1 ts strain growth, BacTiter-Glo, 24 h; inhibition, % at 20 µM; hit rate 2.2% among 330,000; AID 463190;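 active = inhibition of at least 40%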;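 also: mutant grown at 25 °C; 0% = DMSO wells with yeast and 100% = wells holding no yeast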
XBP1 UPR activ – activators of adaptive arm of unfolded protein response (XBP1). CHO-XBP1 luciferase reporter, IRE1-XBP1 UPR activation, luminescence; percent of tunicamycin response, DMSO as zero. activation, % at 20 µM. hit rate 0.33% among 330,000;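 active = versus positive control, 20 µM dose yields 30% or more activation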;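 also: 100% = tunicamycin at 10 µg/mL and 0% = DMSO only wells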
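Assay system: IRE1-XBP1 luciferase reporter CHO line. Input: 1000 cells/well. Buffer or medium: F12 with 10% serum. Doses: 20 µM, 1% DMSO. Times: overnight seeding at 37 °C, 6 h compound treatment at 37 °C. Technique: Steady-Glo luciferase glow luminescence, 10 min after reagent addition.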
tim23-1 inh – tim23-1 yeast growth inhibition | hit rate 1.3% among 330,000 | AID 463212 | S. cerevisiae tim23-1 growth, BacTiter-Glo luminescence, 24 h | inhibition, % at 20 µM;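 active = growth inhibition of the mutant yeast at or above 50%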;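 also: temperature-sensitive mutant grown at 25 °C; plate controls were DMSO-treated mutant yeast for no effect and medium wells lacking yeast for full effect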
tim10-1 conf – tim10-1 yeast growth inhibition, confirmed; shares compounds with tim10-1 inh; S. cerevisiae tim10-1 ts strain growth, BacTiter-Glo, 24 h; inhibition, % at 20 µM; hit rate 56% among 7,400; AID 463213;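 active = inhibition of yeast growth at or above a set limit in either of two repeat tests at 20 µM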;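 also: tim10-1 mutant grown at permissive 25 °C to find synthetic lethal compounds; 0% = DMSO yeast wells and 100% = medium wells without yeast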
The depositor's hits bear a star; . = not tested or not shown. An excerpt weighted towards active compounds, which were near 3.9% of everything screened.

SMILES	TIM10 inh	UPR CHOP act	tim10-1 inh	XBP1 UPR activ	tim23-1 inh	tim10-1 conf
CCn1c(SC(C)C)nnc1-c1cc(-c2ccccc2)sc1N	39	1	46*	-1	39	38*
Fc1cccc(-c2cc3nc4c(c(NCc5ccco5)n3n2)CCCC4)c1	27	4	50*	4	50	35*
COc1ccc(Cc2nnc(NC(=O)c3cccc(F)c3)s2)cc1OC	4	1	-26	0	-3	.
CC(=O)Nc1ccc(N=Cc2c(O)c3ccccc3oc2=O)cc1	-11	17	6	14	-5	.
Cc1ccc(-c2ccc(/C=C(\C#N)C(N)=S)n2C)cc1	28	5	7	7	42	.
O=C(O)CN1C(=O)/C(=C\C(Br)=C\c2ccccc2)SC1=S	29	2	43*	0	21	35*
COc1ccc(CNC(=O)Cn2nc(C(F)(F)F)c3c2CCC3)cc1	21	-1	42*	0	28	21
CCOC(=O)C1CCN(C(=O)CN2C(=O)COc3ccc(C(C)(C)C)cc32)CC1	9	2	44*	-5	28	7
CCC1CCCCN1CCCNC(=O)Cn1cnc2sc(C)c(S(=O)(=O)N3CC(C)CC(C)C3)c2c1=O (stereo not drawn)	15	-1	-4	-1	5	.
CN(C)c1ccc(/C=N/NC(=O)CN2CCCCC2)cc1Br	-13	-1	-6	0	3	.
CCCN1CCC2(CC1)C(C#N)=C(N)Oc1c2sc2nc(C)cc(C)c12	-7	0	0	1	10	.
CN(CC(=O)Nc1ccc(Cl)c(C(F)(F)F)c1)C(=O)COC(=O)C1CC2CCCC(C1)C2=O (stereo not drawn)	9	1	13	-5	-1	.
O=C(CCNc1cc(Cl)cc(Cl)c1)c1cccs1	35	1	46*	0	42	19
OCCCNC(=S)Nc1ccc(Oc2ccccc2)cc1	4	0	33	2	13	.
Nc1nc2ccc(S(=O)(=O)N3CCCCC3)cc2s1	2	2	40*	-5	15	20
O=C1C2C3C=CC(CO)(O3)C2C(=O)N1c1ccccc1-c1ccccc1 (stereo not drawn)	19	8	53*	-5	-5	87*
c1ccc2c(c1)OCC(c1csc3ncnc(N4CCCCC4)c13)O2 (stereo not drawn)	29	3	41*	1	48	24
O=C(CNS(=O)(=O)c1c(Cl)cccc1Cl)OCc1csc(-c2ccccc2)n1	14	2	47*	1	47	32*
COc1ccc(C(=O)CSc2nnc(CNc3ccc(C)cc3C)n2Cc2ccco2)cc1	23	1	40*	-2	35	24
CCOC(=O)c1c(N)sc2c(OC)c(Br)ccc12	32	6	58*	2	39	45*
CCCCc1ccc(NC(=S)NCc2cccc(OC)c2)cc1	33	-1	44*	1	17	30
COC(=O)CCCC1=CC2=CC(=O)C(C)(OC(=O)c3ccc(Cl)nc3)C(=O)C2=CO1 (stereo not drawn)	4	1	0	0	3	.
CC(=O)Oc1ccc(/C=C2/Oc3ccccc3C2=O)cc1	26	0	44*	2	40	8
COC(=O)c1c(N2C(=O)[C@H]3[C@@H](C2=O)[C@]2(C(=O)Nc4ccccc42)N2CCC[C@@H]32)sc(C)c1C	4	0	9	7	9	.
S=c1[nH]nc(COc2ccccc2)n1/N=C/c1cccc(Br)c1	24	-2	45*	5	21	20
SMILES	TIM10 inh	UPR CHOP act	tim10-1 inh	XBP1 UPR activ	tim23-1 inh	tim10-1 conf
Cc1ccc(NC(=O)NC(=O)CN2CCCC2c2ccc3c(c2)OCCO3)cc1C (stereo not drawn)	16	3	25	-3	49	.
Cc1nc(NC(=S)NC(=O)c2cccs2)ccc1Br	11	3	2	2	12	.
CCN1CCOC(CC(=O)Nc2cccc([N+](=O)[O-])c2)C1=O (stereo not drawn)	29	1	28	-1	27	.
CN(CC(=O)Nc1ccc(F)cc1)C(=O)COC(=O)c1cc(S(=O)(=O)N(C)C)ccc1N1CCCC1	0	0	4	-3	3	.
Cc1csc2c(SCC(=O)NNC(=O)C(Cl)Cl)ncnc12	12	-1	5	-3	8	.
COC(/C(=N/O)c1ccc(Cl)cc1)c1ccccc1 (stereo not drawn)	26	13	47*	3	47	31*
CN(CCOc1ccc(Cl)cc1)C(=O)c1cc(-c2ccco2)nc2ccccc12	21	4	31	-3	41	.
CS(=O)(=O)c1ccc(Cl)c(NC(=O)CCN2C(=O)C3CC=CCC3C2=O)c1 (stereo not drawn)	1	0	-21	-3	-8	.
COc1ccc(C(C(=O)NC2CCCC2)N(C(=O)c2ccoc2C)c2ccc(C)c(C)c2)cc1 (stereo not drawn)	35	-1	41*	3	24	17
O=[N+]([O-])c1ccc(Sc2ccccn2)nc1	13	3	15	1	7	.
O=C(NCc1cccs1)C1CCCN(C(=O)Nc2ccccc2)C1 (stereo not drawn)	7	-1	-23	-5	1	.
Clc1cccc(-c2nc(-c3ccccn3)no2)c1	1	-7	17	-6	-6	.
CN(C)c1nc(OCCOC(=O)Nc2ccc(Cl)cc2Cl)nc(N(C)C)n1	18	0	42*	-2	30	15
Cc1ccc(Sc2ncnc3onc(C)c23)cc1	6	8	41*	3	32	21
O=C1CC(Sc2nnnn2-c2ccccc2)C(=O)N1c1cccc(Cl)c1 (stereo not drawn)	38	2	49*	-7	41	47*
Cc1ccc(C(=O)NC(=S)NNC(=O)c2ccccc2O)cc1	24	1	6	6	14	.
COc1ccc2[nH]c3c(=O)n4c(nc3c2c1)SCCC4	32	1	40*	-2	36	39*
CCCC(C)C(=O)Nc1nc(C)c(-c2csc(Nc3ccc(Cl)cc3)n2)s1 (stereo not drawn)	30	8	44*	-2	39	19
O=C(NCC1CCCO1)c1ccc2c(c1)N(Cc1ccccc1)CCS2 (stereo not drawn)	12	-1	41*	-3	40	14
